# Screens as filed in PubChem.
# Sampled rows, rich in hits. Any-hit rate of the full collection: about 3.8%.
# Lipid droplet – modulators of hepatic lipid droplet formation; inhibition, % at 6.5 µM; AML12 mouse hepatocytes, oleate lipid droplets, BODIPY imaging; actives 0.4% (n = 240,000);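 active = lipid droplet intensity inhibited by at least 50%, with more than 500 cells counted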
#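 Test system: AML12 mouse liver cells; schedule: overnight exposure; technique: high-content imaging of BODIPY-stained droplets and DAPI nuclei; read-out: % inhibition of corrected integrated BODIPY droplet signal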
# HSF1 inhib – HSF1 inhibition | actives 0.77% (n = 300,000) | NIH3T3-HGL HSE-luciferase, MG132-induced, luminescence 8 h; hits give low values | activity change, negative = inhibition, % at 7.5 µM (by protocol);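 active = more than half of replicate wells show activity change below -50%, luminescence cut by over half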;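 also: luciferase reports HSF-1 transcriptional activity via heat shock element; 0% = median of DMSO wells and -100% = zero luminescence signal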
# HSF-1 act – increases HSF-1 driven luciferase reporter signal; activation, % at 9 µM; actives 1.7% (n = 300,000); AID 504408; NIH3T3-HGL HSF-1 luciferase reporter, MG132, 8 h; 100% = twice DMSO control signal;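 active = mean replicate activation of at least 50% with a set share of replicates each reaching 50%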;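 also: 0% = median of the neutral control wells and 100% = twice that signal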
# HSP90 refold inh – HSP90 refolding inhibition in rabbit reticulocyte lysate | luciferase refolding luminescence, 3 h | inhibition, % at 5.6 µM | actives 0.91% (n = 290,000);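 active = inhibition above the screen-wide mean plus 3 SD, computed separately per campaign, cut at about 16% in these data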;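 also: 0% = DMSO wells and 100% = 60 µM geldanamycin wells; inhibitors lower the luminescence because luciferase stays unfolded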
# HCV NS3 hel inh – inhibitors of Hepatitis C virus NS3 helicase; NS3 helicase DNA unwinding, Cy5 molecular beacon fluorescence; actives 0.56% (n = 290,000); inhibition, % at 10.9 µM;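 active = inhibition above the mean of all tested compounds plus 3 SD, set per campaign, cut at about 35% in these data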;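 also: 0% = DMSO wells and 100% = thioflavine S control wells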
#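 Material: hepatitis C virus NS3 helicase domain fragment enzyme; measured by: Cy5 fluorescence, 0 and 60 min reads; control set: DMSO and thioflavine S; incubation: 60 min unwinding reaction at 25 °C after ATP addition; read-out basis: % inhibition from 60/0 min fluorescence ratio, DMSO 0%, thioflavine S 100%; repeats: singlicate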
# * hit, by the source's call; . = no result given.
SMILES,Lipid droplet,HSF1 inhib,HSF-1 act,HSP90 refold inh,HCV NS3 hel inh
COc1ccc(Cl)cc1CC=NNC(=O)c1ccncc1,.,2,2,.,.
CC(=O)c1cccc(NC(=O)N2CCC(C(=O)c3ccc(F)cc3)CC2)c1,2,6,7,2,-1
CCNc1nc(NCC)n2c(SCC(=O)Nc3ccc(C(F)(F)F)cc3[N+](=O)[O-])nnc2n1,-17,31,70*,-3,13
Cc1cc(O)cc(C)c1Cl,.,14,-2,.,.
Cc1ccc2nc(-c3ccc(SCC(=O)N4CCc5ccccc54)nc3)[nH]c2c1,26,85,102*,-3,-13
CC(=O)c1cc(NC(=O)c2ccccc2)c(=O)oc1C,3,36,30,1,3
COc1cccc(/C=C/C(=C2/C(=O)N(c3ccccc3)N=C2C)c2ccccc2)c1OC,20,-3,-11,-5,-5
CC(C)N(Cc1ccccc1)C(=O)CC(=O)N(Cc1ccccc1)C(C)C,3,-1,-10,-1,13
CC1(C)CC2CC(C)(CN2C(=O)CCCN2C(=O)c3ccccc3C2=O)C1 (stereo not drawn),-31,-57*,-69,4,2
Cc1cc([N+](=O)[O-])ccc1NC(=O)c1sc2ncn(CC(=O)N3CCOCC3)c(=O)c2c1C,10,15,38,-8,-2
Cc1nc(-c2ccc(O)c(O)c2)cs1,-14,-41,-48,-3,16
O=C1CCCC/C1=N\Nc1ccc(C2CCCCC2)cc1,-5,-56*,-59,2,30
CCCNC(=O)c1ccc(COc2ccc(CCC)cc2OC)o1,-8,-56*,-66,-5,4
O=C(/C=C/c1c[nH]c2ccccc12)c1ccccc1,9,35,47,-4,1
Cc1ccc(C(=S)N2CCN(Cc3ccccc3)CC2)s1,20,.,.,-1,-9
CC(=O)/C(=N/Nc1ccc(Br)cc1)N1CCCc2ccccc21,27,22,57*,0,-1
N#C/C(=C\c1cccc(Br)c1)C(=O)N1CCCCC1,-1,-4,22,17*,-5
O=[N+]([O-])c1ccc(S(=O)(=O)c2cccc(C(F)(F)F)c2)nc1,.,-95*,-95,.,.
COc1ccc(S(=O)(=O)NCC2CCCN(CC(C)(C)C)C2)cc1 (stereo not drawn),5,-7,-1,2,2
O=C1C(=O)c2ccc(-c3ccccc3)cc2-c2ccccc21,-20,-95*,-95,-2,9
Cn1cccc1/C=C1\SC(=O)N(c2ccccc2)C1=O,1,24,65*,1,2
Cc1cccc(-c2nc(=S)c3c(n2Cc2ccco2)CCCC3)c1,-10,-2,11,1,1
CCn1c(=O)c2c3c(sc2n2cnnc12)CCC3,-3,-58*,-68,2,2
COc1ccc(Nc2nnc(SC(C(=O)Nc3cc(C)ccc3C)c3ccccc3)s2)cc1 (stereo not drawn),1,-3,7,7,22
Cc1cc(OCC(=O)Nc2cnn(CCCC(=O)O)c2)ccc1Cl,-11,4,5,1,4
SMILES,Lipid droplet,HSF1 inhib,HSF-1 act,HSP90 refold inh,HCV NS3 hel inh
COc1ccc(/C(C)=N/Nc2ccc(C(=O)O)cc2)cc1OC,5,-17,-24,26*,-1
COc1ccc(C(=O)C2CCCN(S(=O)(=O)C(C)C)C2)c(C)c1 (stereo not drawn),-10,15,62*,-1,-10
CC(=O)Nc1ccc(S(=O)(=O)NC2=C(N3CCN(c4ccc(F)cc4)CC3)C(=O)c3ccccc3C2=O)cc1,-12,61,75*,4,-1
COc1ccc(/C(N)=N/OC(=O)CCc2ccccc2)cc1,10,34,55*,2,6
C=CCn1c(SCC(=O)N2CCOCC2)nnc1C(C)NC(=O)c1ccccc1 (stereo not drawn),-43,0,-14,-2,4
CCOc1ccccc1C1N=C(c2ccc(OC)cc2)CC(c2ccccc2O)N1 (stereo not drawn),9,94,130*,-1,-4
COc1cc(NC(=S)NC(C)(C)C)c(OC)cc1Cl,-5,32,63*,5,-2
CC(CCc1ccccc1)NC(=O)COC(=O)c1ccc(NC(N)=O)cc1 (stereo not drawn),-1,0,12,-3,0
O=C(CCl)Nc1cccc(Oc2ccccc2)c1,-2,37,74*,2,-2
